In ChEMBL document CHEMBL4049426, “Identification of the Clinical Candidate (R)-(1-(4-Fluorophenyl)-6-((1-methyl-1H-pyrazol-4-yl)sulfonyl)-4,4a,5,6,7,8-hexahydro-1H-pyrazolo[3,4-g]isoquinolin-4a-yl)(4-(trifluoromethyl)pyridin-2-yl)methanone (CORT125134): A Selective Glucocorticoid Receptor (GR) Antagonist” (J Med Chem, 2017):
The source made the active and inactive calls. The calls are words filed in the database; no cut-off is given here.

Tests used:
[1] = target: T1, Glucocorticoid receptor (Rattus norvegicus, UniProt P06536); experiment: (§1) Agonist activity at rat glucocorticoid receptor in primary hepatocytes assessed as induction of tyrosine amino transferase activity measured after 20 hrs; assay type: cell-based
T1 sequence (P06536 whole entry): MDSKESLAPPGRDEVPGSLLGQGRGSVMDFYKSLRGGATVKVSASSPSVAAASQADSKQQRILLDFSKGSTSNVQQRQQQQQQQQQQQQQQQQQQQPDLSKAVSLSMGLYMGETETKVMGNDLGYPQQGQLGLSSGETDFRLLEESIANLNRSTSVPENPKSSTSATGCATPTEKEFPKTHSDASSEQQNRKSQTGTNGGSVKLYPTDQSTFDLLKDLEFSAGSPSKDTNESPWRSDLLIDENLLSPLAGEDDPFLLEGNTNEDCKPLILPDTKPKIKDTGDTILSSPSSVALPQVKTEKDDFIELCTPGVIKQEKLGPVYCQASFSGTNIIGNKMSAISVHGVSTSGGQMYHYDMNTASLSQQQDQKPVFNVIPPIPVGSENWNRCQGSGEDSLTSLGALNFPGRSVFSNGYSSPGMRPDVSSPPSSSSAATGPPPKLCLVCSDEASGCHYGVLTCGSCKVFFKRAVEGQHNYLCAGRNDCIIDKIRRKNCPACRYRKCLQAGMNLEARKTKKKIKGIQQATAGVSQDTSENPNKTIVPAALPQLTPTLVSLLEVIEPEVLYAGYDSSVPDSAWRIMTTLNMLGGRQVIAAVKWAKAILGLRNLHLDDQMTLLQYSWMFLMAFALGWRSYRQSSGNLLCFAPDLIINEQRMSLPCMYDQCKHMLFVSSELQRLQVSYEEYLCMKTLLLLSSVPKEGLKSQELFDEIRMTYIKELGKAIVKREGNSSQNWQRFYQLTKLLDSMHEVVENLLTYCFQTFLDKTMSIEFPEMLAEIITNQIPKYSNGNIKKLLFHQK

[2] = target: T2, Glucocorticoid receptor (Rattus norvegicus) (UniProt P06536); experiment: as §1; assay type: cell-based
T2 sequence (whole entry): T1 sequence (P06536 whole entry)

[3] = tested on: Rattus norvegicus; experiment: In vivo antagonist activity at glucocorticoid receptor in Sprague-Dawley rat assessed as reduction in cortisone-induced plasma glucose levels at 30 mg/kg, po bid via gavage for 6 days pretreated for 12 hrs followed by cortisone 21-acetate treatment measured 24 hrs after last cortisone 21-acetate treatment; assay type: functional, organism-based
Summary of the method: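 Male Sprague Dawley rats (200-250g), 3-day vehicle baseline, groups of eight. Compound as suspension in DMSO:Tween 80:0.5% HPMC 10:0.1:89.9, oral gavage twice daily for 6 days; cortisone 21-acetate 30mg/kg s.c. daily in 1% methylcellulose. Tail-vein blood 24 h after last cortisone (12 h after last compound); glucose by clinical reagent, insulin by ultrasensitive rat ELISA.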

[4] = AUC in monkey plasma at 20 mg/kg, po measured up to 24 hrs by LC/MS analysis; assay type: ADME, organism-based, Macaca mulatta; parameters: dose 20 mg/kg, time < 24 hr, route oral; details: rhesus monkey
Summary of the method: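 Monkey i.v./p.o. study: oral 20mg/kg in 10% DMSO, 0.1% Tween 80, 0.5% hydroxypropylmethylcellulose in water; i.v. dose 1mg/kg.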

[5] = target: T3, Glucocorticoid receptor (Canis lupus familiaris, UniProt A0A8C0QLS2); experiment: (§2) Agonist activity at dog glucocorticoid receptor in primary hepatocytes assessed as induction of tyrosine amino transferase activity measured after 20 hrs; assay type: cell-based
T3 sequence (A0A8C0QLS2 whole entry): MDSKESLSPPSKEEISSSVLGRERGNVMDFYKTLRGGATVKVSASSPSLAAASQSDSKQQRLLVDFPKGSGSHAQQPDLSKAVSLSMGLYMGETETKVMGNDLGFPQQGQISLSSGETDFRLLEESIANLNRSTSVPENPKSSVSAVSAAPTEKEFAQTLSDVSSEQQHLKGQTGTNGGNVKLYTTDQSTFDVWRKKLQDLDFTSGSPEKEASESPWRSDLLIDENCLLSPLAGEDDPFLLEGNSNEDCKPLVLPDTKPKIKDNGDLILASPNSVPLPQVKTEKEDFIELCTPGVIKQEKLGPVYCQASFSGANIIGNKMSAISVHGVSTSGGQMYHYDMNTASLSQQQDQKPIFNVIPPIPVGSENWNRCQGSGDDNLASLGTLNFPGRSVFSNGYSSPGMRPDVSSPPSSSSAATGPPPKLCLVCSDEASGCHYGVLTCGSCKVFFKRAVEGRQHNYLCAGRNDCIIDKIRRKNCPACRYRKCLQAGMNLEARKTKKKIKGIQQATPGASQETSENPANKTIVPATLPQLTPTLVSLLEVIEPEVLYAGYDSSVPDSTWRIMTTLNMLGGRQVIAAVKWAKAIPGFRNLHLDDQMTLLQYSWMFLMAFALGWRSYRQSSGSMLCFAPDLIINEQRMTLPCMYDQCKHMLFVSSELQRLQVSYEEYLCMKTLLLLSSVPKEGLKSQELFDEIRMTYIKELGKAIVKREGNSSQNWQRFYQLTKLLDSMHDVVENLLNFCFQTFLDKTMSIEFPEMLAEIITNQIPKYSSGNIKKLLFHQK

[6] = target: T4, Glucocorticoid receptor (Canis lupus familiaris) (UniProt A0A8C0QLS2); experiment: as §2; assay type: cell-based
T4 sequence (whole entry): T3 sequence (A0A8C0QLS2 whole entry)

[7] = target: Cytochrome P450 2C19 (Homo sapiens, UniProt P33261); experiment: Inhibition of CYP2C19 (unknown origin); assay type: ADME
[8] = target: Cytochrome P450 3A5 (Homo sapiens, UniProt P20815); experiment: Inhibition of CYP3A5 (unknown origin); assay type: ADME
[9] = target: Cytochrome P450 2C9 (Homo sapiens, UniProt P11712); experiment: Inhibition of CYP2C9 (unknown origin); assay type: ADME
[10] = target: T5, Cytochrome P450 2B6 (Homo sapiens, UniProt P20813); experiment: Inhibition of CYP2B6 (unknown origin); assay type: ADME
T5 sequence (P20813 whole entry): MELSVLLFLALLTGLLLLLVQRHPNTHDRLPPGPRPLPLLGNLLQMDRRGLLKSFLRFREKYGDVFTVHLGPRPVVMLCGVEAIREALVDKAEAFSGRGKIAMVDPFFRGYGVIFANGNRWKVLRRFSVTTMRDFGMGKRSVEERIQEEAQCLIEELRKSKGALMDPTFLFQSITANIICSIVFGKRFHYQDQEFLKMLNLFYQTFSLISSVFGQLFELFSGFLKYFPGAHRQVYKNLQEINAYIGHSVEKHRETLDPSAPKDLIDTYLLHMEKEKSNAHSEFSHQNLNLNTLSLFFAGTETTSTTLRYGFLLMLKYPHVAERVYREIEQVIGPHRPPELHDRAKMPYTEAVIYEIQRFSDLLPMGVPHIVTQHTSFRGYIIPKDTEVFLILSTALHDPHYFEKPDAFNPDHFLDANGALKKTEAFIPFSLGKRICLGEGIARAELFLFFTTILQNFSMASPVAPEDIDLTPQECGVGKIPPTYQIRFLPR

[11] = AUC in Sprague-Dawley CD-1 rat plasma at 3 mg/kg, po administered as cassette dose via gavage measured up to 24 hrs by LC/MS analysis; assay type: ADME, organism-based; parameters: time < 24 hr, dose 3 mg/kg, route oral
Summary of the method: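 Three male Sprague Dawley CD-1 rats (220-250g) with jugular vein catheters; three test compounds plus a reference dosed together by oral gavage, 3mg/kg each, in DMSO:0.5% methylcellulose 10:90 (0.6mg/mL per compound), 5mL/kg. Plasma sampled pre-dose and at 0.25, 0.5, 1, 2, 4, 6, 8, 24 h; LC/MS.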

[12] = target: T5, Cytochrome P450 2B6; experiment: Induction of CYP2B6 in human hepatocytes; assay type: ADME, cell-based

Cytochrome P450 2C9, sequence (P11712 whole entry): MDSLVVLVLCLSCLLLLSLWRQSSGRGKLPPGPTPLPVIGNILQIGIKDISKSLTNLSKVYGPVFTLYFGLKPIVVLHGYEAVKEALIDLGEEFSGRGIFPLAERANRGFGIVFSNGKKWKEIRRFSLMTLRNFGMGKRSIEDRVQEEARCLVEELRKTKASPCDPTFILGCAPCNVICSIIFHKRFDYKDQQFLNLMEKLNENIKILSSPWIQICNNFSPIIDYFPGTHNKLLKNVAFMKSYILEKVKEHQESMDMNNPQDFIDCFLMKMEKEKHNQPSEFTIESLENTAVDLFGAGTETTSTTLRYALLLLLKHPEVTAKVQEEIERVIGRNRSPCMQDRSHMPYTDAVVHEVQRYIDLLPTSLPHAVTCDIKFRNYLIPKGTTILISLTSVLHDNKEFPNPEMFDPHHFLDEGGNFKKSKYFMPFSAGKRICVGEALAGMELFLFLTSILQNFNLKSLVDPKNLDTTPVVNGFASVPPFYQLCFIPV
Cytochrome P450 2C19, sequence (P33261 whole entry): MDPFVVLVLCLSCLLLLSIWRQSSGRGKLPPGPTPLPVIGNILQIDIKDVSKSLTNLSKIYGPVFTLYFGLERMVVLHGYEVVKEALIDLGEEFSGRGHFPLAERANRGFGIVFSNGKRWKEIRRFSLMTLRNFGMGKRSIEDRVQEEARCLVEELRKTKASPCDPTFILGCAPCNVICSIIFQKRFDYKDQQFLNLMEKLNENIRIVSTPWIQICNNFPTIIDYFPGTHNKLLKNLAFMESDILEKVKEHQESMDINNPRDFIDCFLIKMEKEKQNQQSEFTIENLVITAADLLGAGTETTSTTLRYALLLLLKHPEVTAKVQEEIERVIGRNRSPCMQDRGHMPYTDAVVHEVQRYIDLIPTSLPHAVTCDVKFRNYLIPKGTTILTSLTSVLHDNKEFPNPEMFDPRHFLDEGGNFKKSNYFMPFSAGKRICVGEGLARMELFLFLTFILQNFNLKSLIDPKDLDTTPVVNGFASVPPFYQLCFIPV
Cytochrome P450 3A5, sequence (P20815 whole entry): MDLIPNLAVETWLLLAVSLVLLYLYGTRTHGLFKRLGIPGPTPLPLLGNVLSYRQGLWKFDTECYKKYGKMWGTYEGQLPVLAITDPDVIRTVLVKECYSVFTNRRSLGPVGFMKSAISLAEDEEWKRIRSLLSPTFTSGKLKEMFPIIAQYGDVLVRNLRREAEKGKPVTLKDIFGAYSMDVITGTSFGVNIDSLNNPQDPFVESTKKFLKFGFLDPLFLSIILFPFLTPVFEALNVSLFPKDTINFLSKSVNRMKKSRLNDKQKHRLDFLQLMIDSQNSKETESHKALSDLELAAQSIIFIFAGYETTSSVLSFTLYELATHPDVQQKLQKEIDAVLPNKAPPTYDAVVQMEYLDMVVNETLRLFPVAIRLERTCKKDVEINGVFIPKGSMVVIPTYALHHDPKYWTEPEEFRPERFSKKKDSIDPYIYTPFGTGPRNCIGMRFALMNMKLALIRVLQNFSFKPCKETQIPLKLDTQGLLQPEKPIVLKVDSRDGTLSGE

With `Cn1cc(S(=O)(=O)N2CCC3=Cc4c(cnn4-c4ccc(F)cc4)C[C@]3(C(=O)c3cc(C(F)(F)F)ccn3)C2)cn1` [RELACORILANT] the EC50 [1] was over 10 µM, the Emax [2] was 22% and the inhibition [3] was “Active”. The AUC at 24 h [4] was 11.7 µg·h/mL, the EC50 [5] was over 10 µM and the Emax [6] was 80%. It also gave an IC50 [7] of 8 µM, an IC50 [8] of 4.9 µM and an IC50 [9] of 2 µM. The IC50 [10] was over 10 µM, the AUC at 24 h [11] was 1.22 µg·h/mL and the Activity [12] was “Not Active”.
